The results in this text go back to ChEMBL document CHEMBL1275584, “Genetically engineered lipopeptide antibiotics related to A54145 and daptomycin with improved properties” (Antimicrob Agents Chemother, 2010).

In brackets after ≈: the same amount, converted by molar mass.

Holding throughout (assay type): functional
In assay [1] the test system is Staphylococcus aureus. As to the kind of experiment: Ratio of MIC for Staphylococcus aureus 42 in presence of 1% bovine pulmonary surfactant to MIC for Staphylococcus aureus 42 in absence of 1% bovine pulmonary surfactant. The essentials: (§1)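 Broth MIC in Mueller-Hinton broth with 50 mg/liter CaCl2, run with or without 1% bovine pulmonary surfactant, following CLSI methods. Colonies came from frozen stocks streaked on sheep-blood tryptic soy agar (37°C, ~24 h). Incubation was at 37°C with rotation at 200 rpm. The ratio is MIC with surfactant divided by MIC without.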

Assay [2] deals with Staphylococcus aureus. Kind of assay: Antibacterial activity against Staphylococcus aureus 42 in absence of 1% bovine pulmonary surfactant by CLSI method. The conditions noted are these: Staphylococcus aureus, 42, Pulmonary surfactant. The essentials: as §1
The subject of assay [3] is Staphylococcus aureus. Kind of assay: Antibacterial activity against Staphylococcus aureus 42 in presence of 1% bovine pulmonary surfactant by CLSI method. The conditions noted are these: Staphylococcus aureus, 42, Pulmonary surfactant. In outline: as §1

A word on the MIC: it is the lowest concentration found to suppress growth. As to `CC(C)CCCCCCCC(=O)N[C@@H](Cc1c[nH]c2ccccc12)C(=O)N[C@H](CC(N)=O)C(=O)N[C@@H](CC(=O)O)C(=O)N[C@@H]1C(=O)NCC(=O)N[C@@H](CCCN)C(=O)N[C@@H](CC(=O)O)C(=O)N[C@H](C)C(=O)N[C@@H](CC(=O)O)C(=O)NCC(=O)N[C@H](C)C(=O)N[C@@H]([C@H](C)CC(=O)O)C(=O)N[C@@H](CC(=O)c2ccccc2N)C(=O)O[C@H]1C`, in the assay on Staphylococcus aureus [1], the Ratio was determined as 16. The MIC worked out at 1 µg/mL (≈ 0.618 µM) against Staphylococcus aureus [2] and 16 µg/mL with Staphylococcus aureus [3].

Regarding `CC(C)CCCCCCCC(=O)N[C@@H](Cc1c[nH]c2ccccc12)C(=O)N[C@H](CC(N)=O)C(=O)N[C@@H](CC(=O)O)C(=O)N[C@@H]1C(=O)NCC(=O)N[C@@H](CCCN)C(=O)N[C@@H](CC(=O)O)C(=O)N[C@H](C)C(=O)N[C@@H](CC(=O)O)C(=O)NCC(=O)N[C@H](CO)C(=O)N[C@@H]([C@H](C)CC(=O)O)C(=O)N[C@@H](CC(=O)c2ccccc2N)C(=O)O[C@H]1C`, the Ratio in the assay with Staphylococcus aureus [1] is recorded as 128. Also, the MIC against Staphylococcus aureus [2] came out at 0.5 µg/mL (≈ 0.306 µM); in the assay on Staphylococcus aureus [3], 64 µg/mL.

Consider `CC(C)CCCCCCCC(=O)N[C@@H](Cc1c[nH]c2ccccc12)C(=O)N[C@H](CC(N)=O)C(=O)N[C@@H](CC(=O)O)C(=O)N[C@@H]1C(=O)NCC(=O)N[C@@H](CCCN)C(=O)N[C@@H](CC(=O)O)C(=O)N[C@H](C)C(=O)N[C@@H](CC(=O)O)C(=O)NCC(=O)N[C@H](CO)C(=O)N[C@@H]([C@H](C)CC(=O)O)C(=O)N[C@@H](Cc2c[nH]c3ccccc23)C(=O)O[C@H]1C`, for which, in the assay with Staphylococcus aureus [1], the Ratio is listed as 32. Also, the figures for the MIC with Staphylococcus aureus [2] and with Staphylococcus aureus [3] were 1 µg/mL (≈ 0.613 µM) and 32 µg/mL, respectively.

`CC[C@H](C)[C@@H]1NC(=O)[C@H]([C@H](C)CC(=O)O)NC(=O)[C@@H](CO)NC(=O)CNC(=O)[C@H](CC(=O)O)NC(=O)[C@@H](C)NC(=O)[C@H](CC(=O)O)NC(=O)[C@H](CCCN)NC(=O)CNC(=O)[C@@H](NC(=O)[C@H](CC(=O)O)NC(=O)[C@@H](CC(N)=O)NC(=O)[C@H](Cc2c[nH]c3ccccc23)NC(=O)CCCCCCCC(C)C)[C@H](C)OC1=O`: in the assay with Staphylococcus aureus [1], the Ratio stood at 4. Besides, the MIC against Staphylococcus aureus [2] was 2 µg/mL (≈ 1.28 µM); in the assay with Staphylococcus aureus [3], 8 µg/mL.

As for `CC(C)CCCCCCCC(=O)N[C@@H](Cc1c[nH]c2ccccc12)C(=O)N[C@H](CC(N)=O)C(=O)N[C@@H](CC(=O)O)C(=O)N[C@@H]1C(=O)NCC(=O)N[C@@H](CCCN)C(=O)N[C@@H](CC(=O)O)C(=O)N[C@H](C)C(=O)N[C@@H](CC(=O)O)C(=O)NCC(=O)N[C@H](CO)C(=O)N[C@@H]([C@H](C)CC(=O)O)C(=O)N[C@@H](C(C)C)C(=O)O[C@H]1C`, in the assay on Staphylococcus aureus [1], the Ratio is on record as 2. The figures for the MIC in the assay on Staphylococcus aureus [2] and in the assay with Staphylococcus aureus [3] were 4 µg/mL (≈ 2.59 µM) and 8 µg/mL, respectively.

On to `CC(C)CCCCCCCC(=O)N[C@@H](Cc1c[nH]c2ccccc12)C(=O)N[C@H](CC(N)=O)C(=O)N[C@@H](CC(=O)O)C(=O)N[C@@H]1C(=O)NCC(=O)N[C@@H](CCCN)C(=O)N[C@@H](CC(=O)O)C(=O)N[C@H](C)C(=O)N[C@@H](CC(=O)O)C(=O)NCC(=O)N[C@H](CO)C(=O)N[C@@H](CCC(=O)O)C(=O)N[C@@H](CC(=O)c2ccccc2N)C(=O)O[C@H]1C`, for which, in the assay on Staphylococcus aureus [1], the Ratio worked out at 2. For the same compound, the figures for the minimum inhibitory concentration (MIC) in the assay with Staphylococcus aureus [2] and with Staphylococcus aureus [3] were 8 µg/mL (≈ 4.94 µM) and 16 µg/mL, respectively.

Turning to `CC(C)CCCCCCCC(=O)N[C@@H](Cc1c[nH]c2ccccc12)C(=O)N[C@H](CC(N)=O)C(=O)N[C@@H](CC(=O)O)C(=O)N[C@@H]1C(=O)NCC(=O)N[C@@H](CCCN)C(=O)N[C@@H](CC(=O)O)C(=O)N[C@H](C)C(=O)N[C@@H](CC(=O)O)C(=O)NCC(=O)N[C@H](CC(N)=O)C(=O)N[C@@H]([C@H](C)CC(=O)O)C(=O)N[C@@H](CC(=O)c2ccccc2N)C(=O)O[C@H]1C`, the Ratio in the assay with Staphylococcus aureus [1] amounted to 16. For the same compound, the minimum inhibitory concentration (MIC) against Staphylococcus aureus [2] was found to be 1 µg/mL (≈ 0.602 µM); with Staphylococcus aureus [3], 16 µg/mL.

Take `CC(C)CCCCCCCC(=O)N[C@@H](Cc1c[nH]c2ccccc12)C(=O)N[C@H](CC(N)=O)C(=O)N[C@@H](CC(=O)O)C(=O)N[C@@H]1C(=O)NCC(=O)N[C@@H](CCCN)C(=O)N[C@@H](CC(=O)O)C(=O)N[C@H](CCCCN)C(=O)N[C@@H](CC(=O)O)C(=O)NCC(=O)N[C@H](CC(N)=O)C(=O)N[C@@H]([C@H](C)CC(=O)O)C(=O)N[C@@H](CC(=O)c2ccccc2N)C(=O)O[C@H]1C`: the Ratio in the assay with Staphylococcus aureus [1] is 32. In addition, the MIC with Staphylococcus aureus [2] was determined as 1 µg/mL (≈ 0.582 µM); with Staphylococcus aureus [3] it was 32 µg/mL.

Turning to `CC[C@H](C)[C@@H]1NC(=O)[C@H]([C@H](C)CC(=O)O)NC(=O)[C@@H](CO)NC(=O)CNC(=O)[C@H]([C@H](OC)C(=O)O)NC(=O)[C@@H](CCCCN)NC(=O)[C@H](CC(=O)O)NC(=O)[C@H](C)NC(=O)CN(C)C(=O)[C@@H](NC(=O)[C@@H](NC(=O)[C@@H](CCC(=O)O)NC(=O)[C@H](Cc2c[nH]c3ccccc23)NC(=O)CCCCCCCC(C)C)[C@H](O)C(N)=O)[C@H](C)OC1=O`, the Ratio in the assay on Staphylococcus aureus [1] is 8. The MIC against Staphylococcus aureus [2] amounted to 2 µg/mL (≈ 1.22 µM); in the assay with Staphylococcus aureus [3] it was 16 µg/mL.

With `CC[C@H](C)[C@@H]1NC(=O)[C@H]([C@H](C)CC(=O)O)NC(=O)[C@@H](CC(N)=O)NC(=O)CNC(=O)[C@H]([C@H](OC)C(=O)O)NC(=O)[C@@H](C)NC(=O)[C@H](CC(=O)O)NC(=O)[C@H](C)NC(=O)CN(C)C(=O)[C@@H](NC(=O)[C@@H](NC(=O)[C@@H](CCC(=O)O)NC(=O)[C@H](Cc2c[nH]c3ccccc23)NC(=O)CCCCCCCC(C)C)[C@H](O)C(N)=O)[C@H](C)OC1=O`, the Ratio in the assay on Staphylococcus aureus [1] worked out at 32. Besides, the MIC in the assay on Staphylococcus aureus [2] worked out at 1 µg/mL (≈ 0.619 µM); in the assay on Staphylococcus aureus [3] it was 32 µg/mL.

As to `CC[C@H](C)[C@@H]1NC(=O)[C@H]([C@H](C)CC(=O)O)NC(=O)[C@@H](CC(N)=O)NC(=O)CNC(=O)[C@H]([C@H](OC)C(=O)O)NC(=O)[C@@H](CC(N)=O)NC(=O)[C@H](CC(=O)O)NC(=O)[C@H](C)NC(=O)CN(C)C(=O)[C@@H](NC(=O)[C@@H](NC(=O)[C@@H](CCC(=O)O)NC(=O)[C@H](Cc2c[nH]c3ccccc23)NC(=O)CCCCCCCC(C)C)[C@H](O)C(N)=O)[C@H](C)OC1=O`, in the assay on Staphylococcus aureus [1], the Ratio stood at 8. The MIC against Staphylococcus aureus [2] amounted to 8 µg/mL (≈ 4.82 µM); in the assay with Staphylococcus aureus [3], 64 µg/mL.

Consider `CC[C@H](C)[C@@H]1NC(=O)[C@H]([C@H](C)CC(=O)O)NC(=O)[C@@H](CC(N)=O)NC(=O)CNC(=O)[C@H]([C@H](OC)C(=O)O)NC(=O)[C@@H](CCCCN)NC(=O)[C@H](CC(=O)O)NC(=O)[C@H](C)NC(=O)CN(C)C(=O)[C@@H](NC(=O)[C@H](CC(N)=O)NC(=O)[C@@H](CCC(=O)O)NC(=O)[C@H](Cc2c[nH]c3ccccc23)NC(=O)CCCCCCCC(C)C)[C@H](C)OC1=O`, for which the Ratio with Staphylococcus aureus [1] is reported as 8. The MIC against Staphylococcus aureus [2] was 2 µg/mL (≈ 1.21 µM); in the assay on Staphylococcus aureus [3], 16 µg/mL.

Consider `CC[C@H](C)[C@@H]1NC(=O)[C@H](CCC(=O)O)NC(=O)[C@@H](C)NC(=O)CNC(=O)[C@H]([C@H](OC)C(=O)O)NC(=O)[C@@H](CCCCN)NC(=O)[C@H](CC(=O)O)NC(=O)[C@H](C)NC(=O)CN(C)C(=O)[C@@H](NC(=O)[C@@H](NC(=O)[C@@H](CCC(=O)O)NC(=O)[C@H](Cc2c[nH]c3ccccc23)NC(=O)CCCCCCCC(C)C)[C@H](O)C(N)=O)[C@H](C)OC1=O`, for which the Ratio in the assay on Staphylococcus aureus [1] amounted to 2. The MIC in the assay with Staphylococcus aureus [2] is 8 µg/mL (≈ 4.95 µM); in the assay on Staphylococcus aureus [3] it was 16 µg/mL.
